HSP90 inh: inhibitors of HSP90 luciferase refolding in rabbit reticulocyte lysate | 0.91% of 290,000 active | AID 1789 | inhibition, % at 5.6 µM | luciferase refolding luminescence, 3 h;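 active = inhibition above the screen-wide mean plus 3 SD, computed separately per campaign, cut at about 16% in these data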;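 also: 0% = DMSO wells and 100% = 60 µM geldanamycin wells; inhibitors lower the luminescence because luciferase stays unfolded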
core dimer inh: HCV core protein dimerization inhibition; TR-FRET GST/Flag-core106 dimerization, 1536-well; inhibition, % at 5 µM; 0.33% of 300,000 active; AID 1899;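 active = inhibition above the mean of all tested compounds plus 3 SD, set per screening campaign, cut at about 45% in these data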
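Assay system – GST-tagged and Flag-tagged HCV core protein residues 1-106 · Quantity – core106 proteins, GST 13.5 nM and Flag 17 nM · Benchmarks – unlabelled core106 and no-GST-core106 wells · Read-out basis – percent inhibition of core106 dimerization signal · Detection – time-resolved FRET, ex 340 nm, em 617 and 671 nm · Schedule – 4 h at 22.5 °C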
DNA FID counter: displaces DNA intercalator in HCV helicase counter-screen; DNA fluorescent intercalator displacement, fluorescence; inhibition, % at 7.9 µM; 0.17% of 290,000 active; AID 1845; in the data active = inhibition above about 37%;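 also: 0% = vehicle and 100% = reference compound; higher means more ethidium bromide displaced from hairpin DNA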
HSF-1 act: increases HSF-1 driven luciferase reporter signal. NIH3T3-HGL HSF-1 luciferase reporter, MG132, 8 h; 100% = twice DMSO control signal. 1.7% of 300,000 active. activation, % at 9 µM;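 active = mean replicate activation of at least 50% with a set share of replicates each reaching 50%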;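 also: 0% = median of the neutral control wells and 100% = twice that signal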
NS3 helicase inh: HCV NS3 helicase inhibition. NS3 helicase DNA unwinding, Cy5 molecular beacon fluorescence. inhibition, % at 10.9 µM. 0.56% of 290,000 active;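 active = inhibition above the mean of all tested compounds plus 3 SD, set per campaign, cut at about 35% in these data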;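 also: 0% = DMSO wells and 100% = thioflavine S control wells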
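Assay system: hepatitis C virus NS3 helicase domain fragment enzyme. Also added: annealed dual-labelled DNA beacon duplex, ATP-started. Timing: 1 h reaction at 25 °C, ATP-initiated. Technique: Cy5 fluorescence at 0 and 60 min, beacon hairpin quenching. Evaluation: % inhibition of unwinding. Replication: one well per compound.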
HSF1 inhib: HSF1 inhibition; NIH3T3-HGL HSE-luciferase, MG132-induced, luminescence 8 h; hits give low values; activity change, negative = inhibition, % at 7.5 µM (by protocol); 0.77% of 300,000 active; AID 2098;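 active = more than half of replicate wells show activity change below -50%, luminescence cut by over half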;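 also: luciferase reports HSF-1 transcriptional activity via heat shock element; 0% = median of DMSO wells and -100% = zero luminescence signal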
* hit, by the source's call; / = not tested or not shown. Rows were chosen to be rich in hits. Some 3.9% of all compounds tested hit in one or more screens of this group.

SMILES	HSP90 inh	core dimer inh	DNA FID counter	HSF-1 act	NS3 helicase inh	HSF1 inhib
COc1ccc(C=O)cc1CN1CCCN(Cc2ccc(Cl)cc2)S1(=O)=O	-5	9	-21	-84	-13	-80*
O=C(/C=C/c1ccc(F)cc1)NC(=S)N1CCN(c2ccccn2)CC1	-1	2	-18	59*	-4	51
O=C(O)c1ccc(NC(=O)c2ccc(Cl)cc2)c(NC(=O)c2ccc(Cl)cc2)c1	-7	16	-20	-16	6	-1
Fc1ccccc1/C=C/c1ccc2ccccc2n1	6	8	0	-13	0	-25
O=C(CSc1nccn1Cc1ccco1)Nc1cccc(F)c1	-1	8	-8	-79	-1	-74*
CNC(=S)N(CCc1c(C)[nH]c2ccc(F)cc12)Cc1ccco1	-2	2	-6	44	-16	12
COc1cc(OC)c(OC)cc1/C=N/Nc1nc2ccccc2[nH]1	-2	-32	23	267*	-20	246
Cc1ccc(NC(=O)C2CC(Cl)=CCC2C(=O)O)c([N+](=O)[O-])c1 (centres undefined)	1	-5	3	0	2	-1
Cc1ccc(OCC(=O)Nc2cccc(S(=O)(=O)N3CCCCCC3)c2)c([N+](=O)[O-])n1	-3	5	-4	-12	-4	-8
COc1ccc(S(=O)(=O)N2C3CCC2CC(NC(=O)C2CC2)C3)cc1 (centres undefined)	1	4	-2	4	4	-2
CCN(CC)CCNc1nc2ccccc2n1C	-3	-5	6	57*	-9	15
O=C(CSc1nccc2ccccc12)N1CCN(Cc2ccc3c(c2)OCO3)CC1	/	7	/	8	/	2
CCN(CCNC(=O)CN1CCN(Cc2ccc(Cl)cc2)C1=O)c1ccccc1	-2	0	-34	70*	-6	49
CC(/C=N/NC(=O)CSc1nnc(SCc2ccccc2)s1)=C\c1ccco1	0	48*	-15	17	16	12
Cc1cc(N2CCN(C)CC2)nc2ccc(NC(=S)NCCN3CCc4ccccc4C3)cc12	1	3	38*	36	-32	18
c1ccc(CSc2nnc(-c3ccco3)n2Cc2ccco2)cc1	2	0	-29	80*	-6	50
Cc1cc(C)c(OCC(=O)OCC(=O)NCCC2=CCCCC2)c(C)c1	/	-7	/	6	/	-3
Cc1cc(Cl)ccc1OCC(=O)Nc1nc(-c2cccnc2)cs1	5	4	-1	-70	-3	-60*
COc1ccc(OC)c(C(=O)c2ccc(C(=O)c3cc(OC)ccc3OC)cc2)c1	0	7	-1	/	2	/
Cc1ccc(N(CC(=O)NCCc2ccc(F)cc2)S(=O)(=O)c2ccc(Cl)c([N+](=O)[O-])c2)c(C)c1	5	6	-16	89*	-2	85
O=C(CCc1nnc(CCCCc2ccccc2)o1)NCCc1cccnc1	2	1	-21	13	2	3
Cc1ccc(-n2[nH]c(C)c(C=NC34CN5CN(CN(C5)C3)C4)c2=O)cc1C	-1	-1	-4	-9	5	-2
N=c1c(S(=O)(=O)c2ccc(Br)cc2)cc2c(=O)n3ccccc3nc2n1C1CCCC1	4	8	3	55*	-1	24
Cc1cc(C)c(S(=O)(=O)N2CCOC2CNC(=O)C(=O)NCCc2ccc(S(N)(=O)=O)cc2)c(C)c1 (centres undefined)	0	50*	-28	4	0	-3
O=C(Nc1cccnc1)c1ccc([N+](=O)[O-])o1	2	-7	-6	19	18	10
SMILES	HSP90 inh	core dimer inh	DNA FID counter	HSF-1 act	NS3 helicase inh	HSF1 inhib
CCCc1cc(C(=O)Nc2nccs2)cs1	5	0	-3	86*	-11	53
On1c(-c2ccccc2)nc2ccc(Cl)cc21	-2	-2	-1	54*	-3	32
COC(=O)Nc1ccc(SCC(=O)c2ccc(Cl)cc2)cc1	1	-2	-1	107*	-5	72
Cc1ccc(NC(=O)c2sc3ncn(CC(=O)N4CCOCC4)c(=O)c3c2C)c(Br)c1	-1	-1	-15	78*	0	36
CCNC(=S)Nc1cc(OC)c(NC(=O)c2ccco2)cc1OC	-1	-4	-8	8	2	1
O=C(C1=C[C@@H](c2ccc(Br)cc2)C[C@@H](OCc2ccc(CO)cc2)O1)N1CCN(Cc2ccc3c(c2)OCO3)CC1	17*	-8	-15	12	-27	2
Fc1ccccc1NC(=S)N/N=C/c1ccccc1Br	16*	4	-6	-21	2	-7
CC(=O)N(C)c1ccc(OCC(O)Cn2c(C)nc3ccccc32)cc1 (centres undefined)	2	0	-7	-15	20	-9
COc1ccc(OC)c(C(O)c2nc3ccccc3n2C(C)C)c1 (centres undefined)	0	1	-10	4	6	-1
Cc1ccc(NC(=S)N2CCC(NC(=O)c3ccco3)CC2)cc1C	2	-2	-15	14	-3	-5
C[C@@H]1C[C@H]2[C@@H]3CCC4=CC(=O)C=C[C@]4(C)[C@@]3(F)[C@@H](O)C[C@]2(C)[C@@]1(O)C(=O)CO	/	0	/	-61	/	-53*
COc1ccc(C2NCCc3c2[nH]c2ccccc32)cc1CSc1nc2ccccc2s1 (centres undefined)	0	-8	8	-5	-95	2
CCOc1ccc2[nH]c(=O)c(CN(CCN3CCCC3)C(=S)Nc3ccccc3OC)cc2c1	-2	6	4	-6	-16	-1
CC(C)(C)c1cc(NC(=O)CCSc2nnc3ccccn23)cc(C(C)(C)C)c1	-1	9	2	54*	-5	17
Cc1cccc(NS(=O)(=O)c2ccc3c(c2)CCN3C(=O)CCC(=O)O)c1	1	9	-28	-14	7	-4
CC(C)CC(C(=O)Nc1cccc(O)c1)N1C(=O)c2ccccc2C1=O (centres undefined)	-2	10	-16	-67	3	-59*
COc1cc(C(=O)Nc2ccc(C(=O)O)cc2)ccc1OC(C)=O	4	-1	0	0	2	0
Cc1ccccc1/C=C\c1nc2ccccc2c(=O)[nH]1	-1	5	-4	122*	4	70
CCOC(=O)c1cccc(NC(=O)Cn2c(CC(=O)NC)nc3ccccc32)c1	-2	2	-24	101*	4	85
CC(=NNC(=S)SCc1ccccc1)c1ccccn1	/	/	/	95*	/	95*
CNC(=O)C(C)N1c2cccc3cccc(c23)S1(=O)=O (centres undefined)	-4	/	-5	-3	11	-2
Cc1cc(C)c(NC(=O)CSc2ccc3nnc(CCNC(=O)c4ccccc4)n3n2)c(C)c1	2	3	-25	22	-1	2
COc1ccc(-c2ccc(SCC(=O)Nc3cc(C)on3)nn2)cc1OC	-2	-2	-15	8	-3	-3
COC(=O)c1cc(OC)c(OC)cc1NC(=S)NC(=O)c1ccco1	-3	2	-24	73*	-8	33

High-throughput results deposited in PubChem by several laboratories.
